ChEMBL document CHEMBL4002619, “Targeting Type 2 Diabetes with C-Glucosyl Dihydrochalcones as Selective Sodium Glucose Co-Transporter 2 (SGLT2) Inhibitors: Synthesis and Biological Evaluation” (J Med Chem, 2017)
Activity calls are given as the source filed them. No cut-off for these calls is given here.

Columns and labels:
Assay type in all cases: cell-based
[1] = target: T1, Sodium/glucose cotransporter 1 (Homo sapiens, UniProt P13866); assay: Inhibition of human SGLT1 expressed in HEK293 cells assessed as reduction in 2-deoxyglucose uptake at 100 uM pretreated for 10 mins followed by 2-deoxyglucose addition in presence of sodium buffer measured after 1 hr by resazurin dye based fluorescence assay; settings: hek293, 1 h
T1 sequence (P13866 whole entry): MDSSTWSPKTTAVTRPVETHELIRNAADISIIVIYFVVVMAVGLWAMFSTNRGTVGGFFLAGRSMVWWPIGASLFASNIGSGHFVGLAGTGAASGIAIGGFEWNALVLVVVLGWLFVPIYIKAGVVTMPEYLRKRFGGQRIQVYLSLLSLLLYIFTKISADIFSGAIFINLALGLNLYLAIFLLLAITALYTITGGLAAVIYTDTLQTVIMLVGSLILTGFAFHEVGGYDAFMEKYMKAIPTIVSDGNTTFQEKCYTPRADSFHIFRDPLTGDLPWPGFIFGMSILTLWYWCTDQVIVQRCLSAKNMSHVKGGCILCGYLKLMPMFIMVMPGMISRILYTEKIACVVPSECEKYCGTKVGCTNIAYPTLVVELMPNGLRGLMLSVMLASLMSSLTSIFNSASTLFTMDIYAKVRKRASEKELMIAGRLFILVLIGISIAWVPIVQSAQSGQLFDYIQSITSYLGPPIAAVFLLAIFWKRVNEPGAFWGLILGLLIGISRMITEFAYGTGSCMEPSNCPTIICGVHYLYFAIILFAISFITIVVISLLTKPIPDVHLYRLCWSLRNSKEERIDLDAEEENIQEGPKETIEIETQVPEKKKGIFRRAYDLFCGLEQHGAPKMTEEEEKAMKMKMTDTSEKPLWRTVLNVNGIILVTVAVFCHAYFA

[2] = Inhibition of GLUT in HEK293 cells assessed as reduction in 2-deoxyglucose uptake at 100 uM pretreated for 10 mins followed by 2-deoxyglucose addition in presence of choline buffer measured after 1 hr by resazurin dye based fluorescence assay; settings: human
In short: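 SGLT1 and SGLT2 stable HEK293 lines (G418-selected) assayed in sodium-free buffer, NaCl replaced by choline chloride; compounds at 100 µM; phlorizin and cytochalasin B as controls. 2-deoxyglucose 1 mM, 1 h at 37 °C; lysis in 0.1 M NaOH, 80-85 °C 40 min, neutralised; G6PDH/NADP+/diaphorase/resazurin cycling 15-20 h at 37 °C; resorufin fluorescence ex 560/em 590 nm.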

[3] = tested on: HEK293; assay: Cytotoxicity in HEK293 cells assessed as cell viability at 100 uM measured after 20 to 24 hrs by Cell-Titer Blue fluorescence assay; settings: human, hek293, 100 µM
In short: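 HEK293 cells (DMEM, 10% FBS, 37 °C, 5% CO2) seeded 2.0 × 10^4 cells/well 24 h before; compound at 100 µM in triplicate, 20-24 h at 37 °C; CellTiter-Blue 4 h at 37 °C; fluorescence ex 560/em 590 nm; viability as treated/untreated fluorescence ratio, %. DMSO-treated wells run alongside. Mean ± SD of three independent experiments.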

[4] = target: T2, Sodium/glucose cotransporter 2 (Homo sapiens, UniProt P31639); assay: Inhibition of human SGLT2 expressed in HEK293 cells assessed as reduction in 2-deoxyglucose uptake pretreated for 10 mins followed by 2-deoxyglucose addition in presence of sodium buffer measured after 1 hr by resazurin dye based fluorescence assay
T2 sequence (P31639 whole entry): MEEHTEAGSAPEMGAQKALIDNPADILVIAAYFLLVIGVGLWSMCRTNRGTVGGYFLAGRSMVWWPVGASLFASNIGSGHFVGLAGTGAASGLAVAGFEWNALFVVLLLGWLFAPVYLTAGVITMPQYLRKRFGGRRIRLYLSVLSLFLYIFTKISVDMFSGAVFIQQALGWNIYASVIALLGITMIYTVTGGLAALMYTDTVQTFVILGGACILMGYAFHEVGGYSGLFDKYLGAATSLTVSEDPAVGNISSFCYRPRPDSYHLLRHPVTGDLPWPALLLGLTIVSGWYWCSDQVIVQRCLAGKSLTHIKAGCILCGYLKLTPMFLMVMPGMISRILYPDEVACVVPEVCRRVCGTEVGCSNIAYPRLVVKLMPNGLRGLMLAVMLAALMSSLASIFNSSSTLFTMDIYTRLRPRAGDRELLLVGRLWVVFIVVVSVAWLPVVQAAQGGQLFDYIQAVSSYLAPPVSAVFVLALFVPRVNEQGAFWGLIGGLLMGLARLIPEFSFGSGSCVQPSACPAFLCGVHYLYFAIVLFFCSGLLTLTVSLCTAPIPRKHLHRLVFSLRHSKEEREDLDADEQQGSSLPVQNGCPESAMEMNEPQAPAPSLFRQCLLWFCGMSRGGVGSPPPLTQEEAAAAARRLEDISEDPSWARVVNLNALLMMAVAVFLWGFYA

[5] = target: T3, Sodium/glucose cotransporter 2 (Homo sapiens) (UniProt P31639); assay: Inhibition of human SGLT2 expressed in HEK293 cells assessed as reduction in 2-deoxyglucose uptake at 100 uM pretreated for 10 mins followed by 2-deoxyglucose addition in presence of sodium buffer measured after 1 hr by resazurin dye based fluorescence assay
T3 sequence (whole entry): T2 sequence (P31639 whole entry)
In short: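 Stably transfected HEK293 expressing human SGLT2 (pCMV6-Neo, G418-selected), 2.0 × 10^4 cells/well, 24 h; 1 h preincubation in KRPH buffer at 37 °C; compound 100 µM; 2-deoxyglucose 1 mM, 1 h at 37 °C; NaOH lysis at 80-85 °C, neutralised; enzymatic cycling (G6PDH, NADP+, diaphorase, 10 µM resazurin, pH 8.2) 15-20 h; fluorescence ex 560/em 590 nm. Mean ± SD, three independent experiments.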

[6] = Inhibition of GLUT in HEK293 cells assessed as reduction in 2-deoxyglucose uptake pretreated for 10 mins followed by 2-deoxyglucose addition in presence of choline buffer measured after 1 hr by resazurin dye based fluorescence assay; settings: human
[7] = Inhibition of GLUT in HEK293 cells assessed as reduction in 2-deoxyglucose uptake pretreated for 10 mins followed by 2-deoxyglucose addition in presence of sodium buffer measured after 1 hr by resazurin dye based fluorescence assay; settings: human

Row | SMILES | inhibition (INH) [1] | inhibition (INH) [2] | IC50 [4] [µM] | inhibition [5] | Activity [3] | inhibition (INH) [6] | inhibition (INH) [7]
1 | O=C(CCc1ccc(O)cc1)c1c(O)cc(O)cc1O[C@@H]1O[C@H](CO)[C@@H](O)[C@H](O)[C@H]1O [PHLORIZIN] |  |  |  | Active | Non-Toxic |  | 
2 | O=C(CCc1ccccc1)c1c(O)cc(O)cc1O | Active | Active | 14.7 | Active | Non-Toxic |  | 
3 | C=C1[C@@H](C)[C@H]2[C@H](Cc3ccccc3)NC(=O)[C@]23OC(=O)/C=C/[C@H](O)CCC[C@@H](C)C/C=C/[C@H]3[C@@H]1O [CYTOCHALASIN B] |  |  |  |  |  | Active | Active
4 | CCOc1ccc(CCC(=O)c2c(O)cc(O)cc2O)cc1 | Active | Active | 16.7 | Active | Non-Toxic |  | 
5 | CCCOc1ccc(CCC(=O)c2c(O)cc(O)c([C@@H]3O[C@H](CO)[C@@H](O)[C@H](O)[C@H]3O)c2O)cc1 | Active | Not Active | 0.0227 | Active | Non-Toxic |  | 
6 | COc1ccc(CCC(=O)c2c(O)cc(O)c([C@@H]3O[C@H](CO)[C@@H](O)[C@H](O)[C@H]3O)c2O)cc1 | Active | Not Active | 0.0213 | Active | Non-Toxic |  | 
7 | CCOc1ccc(/C=C/C(=O)c2c(O)cc(O)cc2O)cc1 | Active | Active | 26 | Active | Non-Toxic |  | 
8 | CCCOc1ccc(CCC(=O)c2c(O)cc(O)cc2O)cc1 | Active | Active | 16.4 | Active | Non-Toxic |  | 
9 | O=C(CCc1ccccc1)c1c(O)cc(O)c([C@@H]2O[C@H](CO)[C@@H](O)[C@H](O)[C@H]2O)c1O | Active | Not Active | 0.0198 | Active | Non-Toxic |  | 
10 | Cc1ccc(/C=C/C(=O)c2c(O)cc(O)cc2O)cc1 | Active | Active | 34.1 | Active | Non-Toxic |  | 
11 | CCOc1ccc(Cc2cc([C@@H]3O[C@H](CO)[C@@H](O)[C@H](O)[C@H]3O)ccc2Cl)cc1 [DAPAGLIFLOZIN] | Active |  |  | Active |  |  | 

More lines, main results first:

Row | inhibition (INH) [1] | inhibition (INH) [2] | IC50 [4] [µM] | inhibition [5] | SMILES | Activity [3] | inhibition (INH) [6] | inhibition (INH) [7]
12 | Active | Active | 15.8 | Active | O=C(CCc1ccc(F)cc1)c1c(O)cc(O)cc1O | Non-Toxic |  | 
13 | Active | Active | 18 | Active | Cc1ccc(CCC(=O)c2c(O)cc(O)cc2O)cc1 | Non-Toxic |  | 
14 | Active | Active | 23.5 | Active | O=C(/C=C/c1ccc(Br)cc1)c1c(O)cc(O)cc1O [4-BROMO-2',4',6'-TRIHYDROXYCHALCONE] | Non-Toxic |  | 
15 | Active | Not Active | 0.0119 | Active | O=C(CCc1ccc(O)cc1)c1c(O)cc(O)c([C@@H]2O[C@H](CO)[C@@H](O)[C@H](O)[C@H]2O)c1O | Non-Toxic |  | 
16 | Active | Active | 22.7 | Active | O=C(/C=C/c1ccc(OCc2ccccc2)cc1)c1c(O)cc(O)cc1O | Non-Toxic |  | 
17 |  | Active | 18.3 | Active | O=C(CCc1ccc(O)cc1)c1c(O)cc(O)cc1O [PHLORETIN] | Non-Toxic |  | 
18 | Active | Active | 18.2 | Active | COc1ccc(/C=C/C(=O)c2c(O)cc(O)cc2O)cc1 [4-METHOXYL-2',4',6'-TRIHYDROXYCHALCONE] | Non-Toxic |  | 
19 | Active | Not Active | 0.0217 | Active | CCOc1ccc(CCC(=O)c2c(O)cc(O)c([C@@H]3O[C@H](CO)[C@@H](O)[C@H](O)[C@H]3O)c2O)cc1 | Non-Toxic |  | 
20 | Active | Not Active | 0.0091 | Active | O=C(CCc1ccc(F)cc1)c1c(O)cc(O)c([C@@H]2O[C@H](CO)[C@@H](O)[C@H](O)[C@H]2O)c1O | Non-Toxic |  | 
21 |  |  |  | Active | O=C(/C=C/c1ccccc1)c1c(O)cc(O)cc1O [2',4',6-TRIHYDROXYCHALCONE] |  |  | 
22 | Active | Active | 18.7 | Active | COc1ccc(CCC(=O)c2c(O)cc(O)cc2O)cc1 | Non-Toxic |  | 
23 | Active | Active | 26.2 | Active | C=CCOc1ccc(/C=C/C(=O)c2c(O)cc(O)cc2O)cc1 | Non-Toxic |  | 
24 | Active | Active | 51.7 | Active | O=C(/C=C/c1ccc(F)cc1)c1c(O)cc(O)cc1O [4-FLUORO-2',4',6'-TRIHYDROXYCHALCONE] | Non-Toxic |  | 
25 | Active | Not Active | 0.0182 | Active | Cc1ccc(CCC(=O)c2c(O)cc(O)c([C@@H]3O[C@H](CO)[C@@H](O)[C@H](O)[C@H]3O)c2O)cc1 | Non-Toxic |  | 
